In ChEMBL document CHEMBL1671716, “Antimicrobial susceptibility patterns for recent clinical isolates of anaerobic bacteria in South Korea” (2010):
Values after ≈ are worked out from the molar mass of the structure shown.

What was measured:
Anaerococcus prevotii = assay: Antimicrobial activity against Anaerococcus prevotii assessed as percent susceptible isolates after 48 hrs by agar dilution method; assay type: functional
Schaalia odontolytica [1] = assay: Antimicrobial activity against Actinomyces odontolyticus after 48 hrs by agar dilution method; assay type: functional
Method in brief: (§1)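 MICs on clinical anaerobe isolates by the CLSI agar dilution method. Inoculum of 10^5 CFU applied with a Steers replicator. Plates incubated 48 h at 37°C in an anaerobic chamber.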

Clostridium perfringens [2] = assay: Antimicrobial activity against Clostridium perfringens after 48 hrs by agar dilution method; assay type: functional
[3] = tested on: Porphyromonas asaccharolytica; assay: Antimicrobial activity against Porphyromonas asaccharolytica after 48 hrs by agar dilution method; assay type: functional
Method in brief: (§2)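 CLSI agar dilution (M11-A7); inoculum 10^5 CFU applied by replicator; plates incubated anaerobically 48 h at 37°C. For piperacillin-tazobactam, tazobactam held constant at 4 μg/ml.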

Actinomyces israelii [4] = assay: Antimicrobial activity against Actinomyces israelii after 48 hrs by agar dilution method; assay type: functional; method in brief: as §1
Fusobacterium necrogenes = assay: Antimicrobial activity against Fusobacterium necrogenes after 48 hrs by agar dilution method; assay type: functional; method in brief: as §2
Eggerthella lenta [5] = assay: Antimicrobial activity against Eubacterium lentum after 48 hrs by agar dilution method; assay type: functional; method in brief: as §2
Actinomyces israelii [6] = assay: Antimicrobial activity against Actinomyces israelii assessed as percent resistant isolates after 48 hrs by agar dilution method; assay type: functional
Method in brief: (§3)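 CLSI agar dilution on recent Korean clinical anaerobe isolates. Inoculum 10^5 CFU per spot by replicator. Plates incubated in an anaerobic chamber at 37°C for 48 h. For piperacillin plus tazobactam, tazobactam was held constant at 4 μg/ml. Resistance and susceptibility rates derived from MICs.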

Eubacterium sp. [7] = assay: Antimicrobial activity against Eubacterium sp. assessed as percent susceptible isolates after 48 hrs by agar dilution method; assay type: functional; method in brief: as §2
[8] = tested on: Parabacteroides distasonis; assay: Antimicrobial activity against Bacteroides distasonis after 48 hrs by agar dilution method; assay type: functional; method in brief: as §1
Clostridium perfringens [9] = assay: Antimicrobial activity against Clostridium perfringens assessed as percent susceptible isolates after 48 hrs by agar dilution method; assay type: functional
Actinomyces israelii [10] = assay: Antimicrobial activity against Actinomyces israelii assessed as percent susceptible isolates after 48 hrs by agar dilution method; assay type: functional
Bifidobacterium sp. [11] = assay: Antimicrobial activity against Bifidobacterium sp. after 48 hrs by agar dilution method; assay type: functional; method in brief: as §1
[12] = tested on: Bacteroides thetaiotaomicron; assay: Antimicrobial activity against Bacteroides thetaiotaomicron assessed as percent susceptible isolates after 48 hrs by agar dilution method; assay type: functional
Eggerthella lenta [13] = assay: Antimicrobial activity against Eubacterium lentum assessed as percent susceptible isolates after 48 hrs by agar dilution method; assay type: functional; method in brief: as §2
Hoylesella oralis = assay: Antimicrobial activity against Prevotella oralis assessed as percent susceptible isolates after 48 hrs by agar dilution method; assay type: functional
Method in brief: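 CLSI agar dilution MIC testing of clinical isolates. 10^5 CFU spotted by replicator, plates incubated 48 h at 37°C in an anaerobic chamber. Susceptibility rates derived from the MICs.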

Prevotella buccae = assay: Antimicrobial activity against Prevotella buccae assessed as percent resistant isolates after 48 hrs by agar dilution method; assay type: functional, Segatella buccae; method in brief: as §3
Eubacterium sp. [14] = assay: Antimicrobial activity against Eubacterium sp. assessed as percent resistant isolates after 48 hrs by agar dilution method; assay type: functional; method in brief: as §3
Bacteroides ovatus = assay: Antimicrobial activity against Bacteroides ovatus after 48 hrs by agar dilution method; assay type: functional; method in brief: as §1
Schaalia odontolytica [15] = assay: Antimicrobial activity against Actinomyces odontolyticus assessed as percent resistant isolates after 48 hrs by agar dilution method; assay type: functional; method in brief: as §3
Phocaeicola vulgatus [16] = assay: Antimicrobial activity against Bacteroides vulgatus assessed as percent resistant isolates after 48 hrs by agar dilution method; assay type: functional; method in brief: as §3
[17] = tested on: Parabacteroides distasonis; assay: Antimicrobial activity against Bacteroides distasonis assessed as percent resistant isolates after 48 hrs by agar dilution method; assay type: functional; method in brief: as §3
[18] = tested on: Peptostreptococcus anaerobius; assay: Antimicrobial activity against Peptostreptococcus anaerobius after 48 hrs by agar dilution method; assay type: functional; method in brief: as §2
Bifidobacterium sp. [19] = assay: Antimicrobial activity against Bifidobacterium sp. assessed as percent susceptible isolates after 48 hrs by agar dilution method; assay type: functional; method in brief: as §2
Parvimonas micra = assay: Antimicrobial activity against Peptostreptococcus micros after 48 hrs by agar dilution method; assay type: functional; method in brief: as §2
Prevotella intermedia = assay: Antimicrobial activity against Prevotella intermedia after 48 hrs by agar dilution method; assay type: functional; method in brief: as §2
Phocaeicola vulgatus [20] = assay: Antimicrobial activity against Bacteroides vulgatus after 48 hrs by agar dilution method; assay type: functional; method in brief: as §1

Compound | Activity (Anaerococcus prevotii) [%] | MIC50 (Schaalia odontolytica [1]) [µg/mL] | MIC90 (Schaalia odontolytica [1]) [µg/mL] | MIC50 (Clostridium perfringens [2]) [µg/mL] | MIC90 (Clostridium perfringens [2]) [µg/mL] | MIC [3] [µg/mL] | MIC50 (Actinomyces israelii [4]) [µg/mL] | MIC90 (Actinomyces israelii [4]) [µg/mL] | MIC (Fusobacterium necrogenes) [µg/mL] | MIC50 (Eggerthella lenta [5]) [µg/mL] | MIC90 (Eggerthella lenta [5]) [µg/mL] | Activity (Eubacterium sp. [7]) [%] | MIC50 [8] [µg/mL] | MIC90 [8] [µg/mL] | Activity (Clostridium perfringens [9]) [%] | Activity (Actinomyces israelii [10]) [%] | MIC50 (Bifidobacterium sp. [11]) [µg/mL] | MIC90 (Bifidobacterium sp. [11]) [µg/mL] | Activity [12] [%] | Activity (Eggerthella lenta [13]) [%] | other results
C[C@@H](O)[C@H]1C(=O)N2C(C(=O)O)=C(S[C@@H]3CN[C@H](C(=O)N(C)C)C3)[C@H](C)[C@H]12 [MEROPENEM] | 100 | 0.125 (≈ 0.326 µM) | 2 (≈ 5.22 µM) | 0.015 (≈ 0.0391 µM) | 0.015 (≈ 0.0391 µM) | 0.008 (≈ 0.0209 µM) | 0.125 (≈ 0.326 µM) | 2 (≈ 5.22 µM) | 0.008 (≈ 0.0209 µM) | 0.125 (≈ 0.326 µM) | 2 (≈ 5.22 µM) | 92 | 0.25 (≈ 0.652 µM) | 2 (≈ 5.22 µM) | 100 | 92 | 0.125 (≈ 0.326 µM) | 2 (≈ 5.22 µM) | 98 | 92 | Activity (Actinomyces israelii [6]): 8%; Activity (Hoylesella oralis): 100%; Activity (Prevotella buccae): 0%; Activity (Eubacterium sp. [14]): 8%; MIC50 (Bacteroides ovatus): 0.25 µg/mL (≈ 0.652 µM); MIC90 (Bacteroides ovatus): 2 µg/mL (≈ 5.22 µM); Activity (Schaalia odontolytica [15]): 8%; Activity (Phocaeicola vulgatus [16]): 0%; Activity [17]: 0%; MIC [18]: 0.01 µg/mL (≈ 0.0261 µM); MIC50 [18]: 0.25 µg/mL (≈ 0.652 µM); MIC90 [18]: 4 µg/mL (≈ 10.4 µM); Activity (Bifidobacterium sp. [19]): 92%; MIC (Parvimonas micra): 0.01 µg/mL (≈ 0.0261 µM); MIC50 (Parvimonas micra): 0.25 µg/mL (≈ 0.652 µM); MIC90 (Parvimonas micra): 4 µg/mL (≈ 10.4 µM); MIC50 (Prevotella intermedia): 0.06 µg/mL (≈ 0.156 µM); MIC90 (Prevotella intermedia): 0.06 µg/mL (≈ 0.156 µM); MIC50 (Phocaeicola vulgatus [20]): 0.25 µg/mL (≈ 0.652 µM); MIC90 (Phocaeicola vulgatus [20]): 2 µg/mL (≈ 5.22 µM)
CO[C@@]1(NC(=O)C2SC(=C(C(N)=O)C(=O)O)S2)C(=O)N2C(C(=O)O)=C(CSc3nnnn3C)CS[C@@H]21 (stereo partly drawn) [CEFOTETAN] | 100 | 4 (≈ 6.95 µM) | 64 (≈ 111 µM) | 0.25 (≈ 0.434 µM) | 1 (≈ 1.74 µM) | 0.06 (≈ 0.104 µM) | 4 (≈ 6.95 µM) | 64 (≈ 111 µM) | 0.06 (≈ 0.104 µM) | 4 (≈ 6.95 µM) | 64 (≈ 111 µM) | 85 | > 128 | > 128 | 100 | 85 | 4 (≈ 6.95 µM) | 64 (≈ 111 µM) | 89 | 85 | Activity (Actinomyces israelii [6]): 15%; Activity (Hoylesella oralis): 72%; Activity (Prevotella buccae): 17%; Activity (Eubacterium sp. [14]): 15%; MIC50 (Bacteroides ovatus): > 128 µg/mL; MIC90 (Bacteroides ovatus): > 128 µg/mL; Activity (Schaalia odontolytica [15]): 15%; Activity (Phocaeicola vulgatus [16]): 86%; Activity [17]: 86%; MIC50 [18]: 4 µg/mL (≈ 6.95 µM); MIC90 [18]: 64 µg/mL (≈ 111 µM); Activity (Bifidobacterium sp. [19]): 85%; MIC50 (Parvimonas micra): 4 µg/mL (≈ 6.95 µM); MIC90 (Parvimonas micra): 64 µg/mL (≈ 111 µM); MIC50 (Prevotella intermedia): 2 µg/mL (≈ 3.47 µM); MIC90 (Prevotella intermedia): 16 µg/mL (≈ 27.8 µM); MIC50 (Phocaeicola vulgatus [20]): > 128 µg/mL; MIC90 (Phocaeicola vulgatus [20]): > 128 µg/mL
CO[C@@]1(NC(=O)Cc2cccs2)C(=O)N2C(C(=O)O)=C(COC(N)=O)CS[C@@H]21 [CEFOXITIN] | 100 | 2 (≈ 4.68 µM) | 16 (≈ 37.4 µM) | 1 (≈ 2.34 µM) | 2 (≈ 4.68 µM) | 0.06 (≈ 0.14 µM) | 2 (≈ 4.68 µM) | 16 (≈ 37.4 µM) | 0.06 (≈ 0.14 µM) | 2 (≈ 4.68 µM) | 16 (≈ 37.4 µM) | 92 | 32 (≈ 74.9 µM) | 32 (≈ 74.9 µM) | 100 | 92 | 2 (≈ 4.68 µM) | 16 (≈ 37.4 µM) | 25 | 92 | Activity (Actinomyces israelii [6]): 0%; Activity (Hoylesella oralis): 89%; Activity (Prevotella buccae): 0%; Activity (Eubacterium sp. [14]): 0%; MIC50 (Bacteroides ovatus): 32 µg/mL (≈ 74.9 µM); MIC90 (Bacteroides ovatus): 32 µg/mL (≈ 74.9 µM); Activity (Schaalia odontolytica [15]): 0%; Activity (Phocaeicola vulgatus [16]): 7%; Activity [17]: 7%; MIC50 [18]: 1 µg/mL (≈ 2.34 µM); MIC90 [18]: 16 µg/mL (≈ 37.4 µM); Activity (Bifidobacterium sp. [19]): 92%; MIC50 (Parvimonas micra): 1 µg/mL (≈ 2.34 µM); MIC90 (Parvimonas micra): 16 µg/mL (≈ 37.4 µM); MIC50 (Prevotella intermedia): 2 µg/mL (≈ 4.68 µM); MIC90 (Prevotella intermedia): 4 µg/mL (≈ 9.36 µM); MIC50 (Phocaeicola vulgatus [20]): 32 µg/mL (≈ 74.9 µM); MIC90 (Phocaeicola vulgatus [20]): 32 µg/mL (≈ 74.9 µM)
Cc1ncc([N+](=O)[O-])n1CCO [METRONIDAZOLE] | 100 | 16 (≈ 93.5 µM) | > 128 | 0.03 (≈ 0.175 µM) | 0.06 (≈ 0.351 µM) | 0.13 (≈ 0.76 µM) | 16 (≈ 93.5 µM) | > 128 | 0.13 (≈ 0.76 µM) | 16 (≈ 93.5 µM) | > 128 | 46 | 2 (≈ 11.7 µM) | 2 (≈ 11.7 µM) | 100 | 46 | 16 (≈ 93.5 µM) | > 128 | 100 | 46 | MIC (Clostridium perfringens [2]): 0.02 µg/mL (≈ 0.117 µM); Activity (Hoylesella oralis): 100%; Activity (Prevotella buccae): 0%; MIC50 (Bacteroides ovatus): 2 µg/mL (≈ 11.7 µM); MIC90 (Bacteroides ovatus): 2 µg/mL (≈ 11.7 µM); Activity (Phocaeicola vulgatus [16]): 0%; Activity [17]: 0%; MIC50 [18]: 0.5 µg/mL (≈ 2.92 µM); MIC90 [18]: 1 µg/mL (≈ 5.84 µM); Activity (Bifidobacterium sp. [19]): 46%; MIC50 (Parvimonas micra): 0.5 µg/mL (≈ 2.92 µM); MIC90 (Parvimonas micra): 1 µg/mL (≈ 5.84 µM); MIC (Prevotella intermedia): 0.5 µg/mL (≈ 2.92 µM); MIC50 (Prevotella intermedia): 0.5 µg/mL (≈ 2.92 µM); MIC90 (Prevotella intermedia): 2 µg/mL (≈ 11.7 µM); MIC50 (Phocaeicola vulgatus [20]): 2 µg/mL (≈ 11.7 µM); MIC90 (Phocaeicola vulgatus [20]): 2 µg/mL (≈ 11.7 µM)
